# Calls of active or inactive are those of the source. The calls are words filed in the database; no cut-off is given here.
# Tests used:
# Format in all cases: functional
# [1] = system: Mycobacterium tuberculosis; test: Antimycobacterial activity against Mycobacterium tuberculosis H37Rv after 45 days
# Summary of the method: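 Canetti proportion method. Compound in DMSO is added to Löwenstein–Jensen egg medium before coagulation (30 min, 85 °C), tested at three levels plus a lower one where needed. Tubes are inoculated with H37Rv at 10⁵ cells/ml and incubated 45 days at 37 °C. Colony counts versus drug-free control give percentage inhibition.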
# [2] = system: Bacillus subtilis; test: Antibacterial activity against Bacillus subtilis ATCC 6633 at 50 mg/ml after 24 hrs by agar diffusion test; settings: for zone of inhibition at 50000 µg/mL: ATCC 6633, 24 h, read-out: DIZ
# Summary of the method: (§1)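 Agar diffusion: wells in agar filled with […] DMSO solution of compound at various concentrations; diameter of clear zone around application point measured. Bacteria grown 24 h at 37 °C on nutrient agar. Compounds first screened at 50 mg/ml; those active then tested at lower concentrations. Bracketed value = lowest concentration (mg/ml) giving zone >11 mm, reported only if activity retained at ≤1.25 mg/ml.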
# [3] = system: Bacillus; test: Antibacterial activity against Bacillus idosus B 241 at 50 mg/ml after 24 hrs by agar diffusion test; settings: for zone of inhibition at 50000 µg/mL: B 241, 24 h, read-out: DIZ; summary of the method: as §1
# [4] = system: Priestia megaterium; test: Antibacterial activity against Bacillus megaterium NRRL 1353895 at 50 mg/ml after 24 hrs by agar diffusion test; summary of the method: as §1
# [5] = system: Bacillus mycoides; test: Antibacterial activity against Bacillus mycoides DSMZ 274 at 50 mg/ml after 24 hrs by agar diffusion test; settings: for zone of inhibition at 50000 µg/mL: DSMZ 274, 24 h, read-out: DIZ; summary of the method: as §1
# [6] = system: Bacillus cereus; test: Antibacterial activity against Bacillus cereus ATCC 11778 at 50 mg/ml after 24 hrs by agar diffusion test; settings: for zone of inhibition at 50000 µg/mL: ATCC 11778, 24 h, read-out: DIZ; summary of the method: as §1
# [7] = system: Acinetobacter johnsonii; test: Antibacterial activity against Acinetobacter johnsonii ATCC 17909 at 50 mg/ml after 24 hrs by agar diffusion test; settings: for zone of inhibition at 50000 µg/mL: ATCC 17909, 24 h, read-out: DIZ; summary of the method: as §1
# [8] = system: Staphylococcus aureus; test: Antibacterial activity against Staphylococcus aureus NRRL B 313 at 50 mg/ml after 24 hrs by agar diffusion test; settings: for zone of inhibition at 50000 µg/mL: NRRL B 313, 24 h, read-out: DIZ
# Summary of the method: (§2)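 Agar diffusion: bacteria grown 24 h at 37 °C on nutrient agar. Wells in the agar are filled with […] of compound solution in DMSO at various concentrations. The diameter of the clear zone around the application point is measured. Bracketed values give the lowest concentration (mg/ml) that produces a zone >11 mm. A first screen is run at 50 mg/ml.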
# [9] = system: Micrococcus luteus; test: Antibacterial activity against Sarcina lutea ATCC 9341 at 50 mg/ml after 24 hrs by agar diffusion test; settings: for zone of inhibition at 50000 µg/mL: ATCC 9341, 24 h, read-out: DIZ; summary of the method: as §2
# [10] = system: Micrococcus luteus; test: Antibacterial activity against Micrococcus luteus ATCC 9631 at 50 mg/ml after 24 hrs by agar diffusion test; settings: for zone of inhibition at 50000 µg/mL: ATCC 9631, 24 h, read-out: DIZ; summary of the method: as §1
# [11] = system: Escherichia coli; test: Antibacterial activity against Escherichia coli ATCC 8739 at 50 mg/ml after 24 hrs by agar diffusion test; summary of the method: as §1
# [12] = system: Candida tropicalis; test: Antifungal activity against Candida tropicalis ATCC 20336 at 50 mg/ml after 72 hrs by agar diffusion test; settings: for zone of inhibition at 50000 µg/mL: ATCC 20336, 72 h, read-out: DIZ
# Summary of the method: (§3)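 Agar diffusion: yeasts grown on yeast peptone dextrose agar and fungi on potato dextrose agar. Wells are filled with […] of compound solution in DMSO at various concentrations, and the clear-zone diameter is measured. Bracketed values give the lowest concentration (mg/ml) that produces a zone >11 mm. A first screen is run at 50 mg/ml.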
# [13] = system: Saccharomyces cerevisiae; test: Antifungal activity against Saccharomyces cerevisiae ATCC 9763 at 50 mg/ml after 72 hrs by agar diffusion test; summary of the method: as §3
# [14] = system: Penicillium chrysogenum; test: Antifungal activity against Penicillium chrysogenum CECT 2802 at 50 mg/ml after 72 hrs by agar diffusion test; summary of the method: as §3
SMILES,MIC [1] [µM],diameter of the inhibition zone (DIZ) [2],zone of inhibition at 50000 µg/mL [3] [mm],diameter of the inhibition zone (DIZ) [4],diameter of the inhibition zone (DIZ) [5],zone of inhibition at 50000 µg/mL [6] [mm],zone of inhibition at 50000 µg/mL [7] [mm],zone of inhibition at 50000 µg/mL [8] [mm],zone of inhibition at 50000 µg/mL [9] [mm],zone of inhibition at 50000 µg/mL [10] [mm],diameter of the inhibition zone (DIZ) [11],zone of inhibition at 50000 µg/mL [12] [mm],diameter of the inhibition zone (DIZ) [13],diameter of the inhibition zone (DIZ) [14],diameter of the inhibition zone (DIZ) [7],diameter of the inhibition zone (DIZ) [9],diameter of the inhibition zone (DIZ) [10],diameter of the inhibition zone (DIZ) [12],diameter of the inhibition zone (DIZ) [3],diameter of the inhibition zone (DIZ) [8],other results
CC[C@H](CO)N(Cc1ccccc1)Cc1ccccc1,> 18.6,inactive,11,inactive,inactive,11,11,11,12,12,inactive,10,inactive,inactive,,,,,,,
CC[C@H](CO)NC(=O)C(C)(C)C,28.9,,11,inactive,,16,,15,,,inactive,,inactive,inactive,inactive,inactive,inactive,inactive,,,zone of inhibition at 50000 µg/mL [2]: 15 mm; zone of inhibition at 50000 µg/mL [5]: 11 mm
CC[C@H](CO)NC(=O)c1ccncc1,> 25.7,inactive,,inactive,inactive,,,,,,inactive,,inactive,inactive,inactive,inactive,inactive,inactive,inactive,inactive,diameter of the inhibition zone (DIZ) [6]: inactive
CC[C@H](CO)NC(=O)c1ccc2ccccc2c1,> 20.6,inactive,,inactive,inactive,,,,,,inactive,,inactive,inactive,inactive,inactive,inactive,inactive,inactive,inactive,diameter of the inhibition zone (DIZ) [6]: inactive
CC[C@H](CO)Nc1cccc(Br)n1,20.4,,17,,,19,14,14,17,18,,25,,,,,,,,,"zone of inhibition at 50000 µg/mL [2]: 13 mm; zone of inhibition at 50000 µg/mL ([4]; NRRL 1353895, 24 h, read-out: DIZ): 15 mm; zone of inhibition at 50000 µg/mL [5]: 13 mm; zone of inhibition at 50000 µg/mL ([11]; ATCC 8739, 24 h, read-out: DIZ): 17 mm; zone of inhibition at 50000 µg/mL ([13]; ATCC 9763, 72 h, read-out: DIZ): 10 mm; zone of inhibition at 50000 µg/mL ([14]; CECT 2802, 72 h, read-out: DIZ): 17 mm"
CC[C@H](CO)Nc1ncccn1,> 29.9,inactive,,inactive,inactive,12,,,,,inactive,,inactive,inactive,inactive,inactive,inactive,inactive,inactive,inactive,

# From ChEMBL document CHEMBL1932986, “Synthesis and in vitro antimycobacterial activity of compounds derived from (R)- and (S)-2-amino-1-butanol - The crucial role of the configuration” (Eur J Med Chem, 2012)
